ChEMBL document CHEMBL1126763, “Nonpeptide angiotensin II receptor antagonists. Synthesis and biological activity of potential prodrugs of benzimidazole-7-carboxylic acids” (J Med Chem, 1993)

Key:
[1] = Tested for half- life in rat small intestine homogenate (1%); format: ADME
How it was run: (§1)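 Prodrugs (final 10 μg/mL) were incubated at 37 °C in rat 1% small intestine homogenate, 2% liver homogenate or 10% plasma. Aliquots taken from 10 s to 30 min were deproteinized with methanol, and the residue was redissolved in 1/15 M phosphate buffer. Released parent acid was measured by HPLC (ODS column, UV 258 nm, 0.01 M KH2PO4/MeCN 55/45). t1/2 was taken from the concentration change; mean ± SD, n = 3.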

[2] = Tested for Half- life in rat liver homogenate (2%); format: ADME; how it was run: as §1
[3] = Tested for Half- life in rat plasma homogenate (10%) at 37 degree Centigrade; format: ADME; how it was run: as §1
[4] = biological target: T1, Angiotensin II receptor (Rattus norvegicus) (UniProt P29089+P25095+P35351); test: Inhibitory effect on AII (100 ng/kg iv)-induced pressor response after administration at 0.1 mg/kg po in conscious male Sprague-Dawley rats at 0.5 h.; format: functional, organism-based; design: dose 0.1 mg/kg
How it was run: (§2)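 Conscious male Sprague-Dawley rats received test compounds orally at 0.1 mg/kg. AII (100 ng/kg iv) was given as a pressor challenge at each time point after dosing, and percent inhibition of the pressor response was recorded. Experiments were run in duplicate (n = 2); parent drug and one ester used n = 3. Inhibition may vary by less than 30%.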

[5] = biological target: T1, Angiotensin II receptor (Rattus norvegicus); test: Inhibitory activity on AII (100 ng/kg iv)-induced pressor response at 0.1 mg/kg po in conscious male Sprague-Dawley rats at 1 h.; format: functional, organism-based; design: dose 0.1 mg/kg; how it was run: as §2
[6] = biological target: T1, Angiotensin II receptor (Rattus norvegicus); test: Inhibitory activity on AII (100 ng/kg iv)-induced pressor response after administration at 0.1 mg/kg po in conscious male Sprague-Dawley rats at 7 h.; format: functional, organism-based; design: dose 0.1 mg/kg; how it was run: as §2
[7] = biological target: T1, Angiotensin II receptor (Rattus norvegicus); test: Inhibitory activity on AII (100 ng/kg iv)-induced pressor response after administration at 0.1 mg/kg po in conscious male Sprague-Dawley rats at 2 h.; format: functional, organism-based; design: dose 0.1 mg/kg; how it was run: as §2
[8] = biological target: T1, Angiotensin II receptor (Rattus norvegicus); test: Inhibitory activity on AII (100 ng/kg iv)-induced pressor response after administration at 0.1 mg/kg po in conscious male Sprague-Dawley rats at 5 h.; format: functional, organism-based; design: dose 0.1 mg/kg; how it was run: as §2
[9] = biological target: T1, Angiotensin II receptor (Rattus norvegicus); test: Inhibitory activity on AII (100 ng/kg iv)-induced pressor response after administration at 0.1 mg/kg po in conscious male Sprague-Dawley rats at 3 h.; format: functional, organism-based; design: dose 0.1 mg/kg; how it was run: as §2
[10] = Tested against A II at (100 ng/kg iv) in Dawley rats (n=2). 24 h; format: functional; how it was run: as §2
Rattus norvegicus [11] = test: Inhibitory activity on AII (100 ng/kg iv) -induced pressor response after administration at 0.1 mg/kg po in Dawley rats at 1 h; format: functional; how it was run: as §2
[12] = biological target: T1, Angiotensin II receptor (Rattus norvegicus); test: Inhibitory activity on AII (100 ng/kg iv)-induced pressor response after administration at 0.1 mg/kg po in conscious male Sprague-Dawley rats at 24 h.; format: functional, organism-based; design: dose 0.1 mg/kg; how it was run: as §2
Rattus norvegicus [13] = test: Inhibitory activity on AII (100 ng/kg iv) -induced pressor response after administration at 0.1 mg/kg po in Dawley rats at 0.5 h; format: functional; how it was run: as §2

Structure (SMILES)	half-life [1]	half-life [2]	half-life [3]	inhibition [4]	inhibition [5]	inhibition [6]	inhibition [7]	inhibition [8]	inhibition [9]	Inhibition [10]	inhibition in vivo at 0.1 mg/kg (Rattus norvegicus [11])	inhibition [12]	inhibition in vivo at 0.1 mg/kg (Rattus norvegicus [13])
CCOc1nc2cccc(C(=O)OC(C)OC(=O)OC3CCCCC3)c2n1Cc1ccc(-c2ccccc2-c2nnn[nH]2)cc1 (stereo not drawn) [CANDESARTAN CILEXETIL]	4.92 min	2.29 min	2.73 min	–	–	–	–	–	–	–	–	–	–
CCCCc1nc2cccc(C(=O)OCc3oc(=O)oc3C)c2n1Cc1ccc(-c2ccccc2-c2nnn(Cc3oc(=O)oc3C)n2)cc1.CCCCc1nc2cccc(C(=O)OCc3oc(=O)oc3C)c2n1Cc1ccc(-c2ccccc2-c2nnnn2Cc2oc(=O)oc2C)cc1	–	–	–	7%	9%	46%	33%	59%	60%	17%	–	–	–
CCCCOC(=O)c1cccc2nc(CCCC)n(Cc3ccc(-c4ccccc4-c4nn[nH]n4)cc3)c12	–	–	–	–	–	90%	80%	88%	78%	–	40%	76%	16%
CCCCc1nc2cccc(C(=O)OCCO)c2n1Cc1ccc(-c2ccccc2-c2nn[nH]n2)cc1	–	–	–	–	–	25%	10%	21%	11%	–	7%	20%	7%
CCCCc1nc2cccc(C(=O)O)c2n1Cc1ccc(-c2ccccc2-c2nnn(COC(=O)C(C)(C)C)n2)cc1.CCCCc1nc2cccc(C(=O)O)c2n1Cc1ccc(-c2ccccc2-c2nnnn2COC(=O)C(C)(C)C)cc1	22.7 min	9.8 min	3.94 min	7%	4%	69%	33%	67%	63%	–	–	32%	–
CCCCc1nc2cccc(C(=O)OCCN3CCOCC3)c2n1Cc1ccc(-c2ccccc2-c2nn[nH]n2)cc1	–	–	–	–	–	96%	96%	96%	96%	–	94%	66%	67%
CCCCc1nc2cccc(C(=O)OCCN3CCCCC3)c2n1Cc1ccc(-c2ccccc2-c2nn[nH]n2)cc1	–	–	–	–	–	49%	46%	62%	69%	–	47%	28%	20%
CCCCc1nc2cccc(C(=O)OCOC(=O)C(C)(C)C)c2n1Cc1ccc(-c2ccccc2-c2nn[nH]n2)cc1	1.08 min	3.61 min	0.69 min	58%	90%	86%	96%	92%	95%	–	–	50%	–
CCOc1nc2cccc(C(=O)OCOC(=O)C(C)(C)C)c2n1Cc1ccc(-c2ccccc2-c2nn[nH]n2)cc1	0.3 min	0.48 min	0.15 min	42%	77%	86%	88%	87%	86%	–	–	43%	–
